Reference: PubChem BioAssay
A number with no mark means an inactive call. Calls of active or inactive are those of the source.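 Rule for the calls, unless noted: active = viability at or under a set limit in both replicates, limit being median viability minus 3 SD (cut at about 48% in these data, passing the limit was not always enough); inconclusive = at or under the limit in just one replicate; inactive = at or above the limit in both replicates.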

Assay: HUVEC growth inhibition – cell-based, human, primary screen (AID 575;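 active = viability at or below 30% in both replicate assays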;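 note: 100% = median of untreated cell wells with 0.1% DMSO on each plate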)
Details: HUVEC proliferation, CellTiter-Glo luminescence, 72 h; at 10 µM; active compounds read low
Method in brief: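 Assay system: primary human umbilical vein endothelial cells / Buffer or medium: endothelial basal medium with 2% FBS plus growth supplements / Compound dosing: one dose, 10 µM final, 0.1% DMSO / Timing: 72 h treatment at 37 °C / Signal: CTG luminescence / Benchmarks: 32 DMSO-only cell-control wells (high), 32 MePR drug-control wells (low) per plate / Plate: collagen-coated 384-well format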

SMILES | viability
CCOc1ccc(N(CC(=O)Nc2ccc(C)c(C)c2)S(=O)(=O)c2c(C)noc2C)cc1 | 68.8%
CCCn1c(OC)nc2c1c(=O)n(C)c(=O)n2C | 83.2%
COc1cc2[nH]c(=O)n(CCCCCC(=O)N3CCN(c4ccccn4)CC3)c(=O)c2cc1OC | 100%
CCOc1ccc(N(CC(=O)NC2CCCCC2)S(=O)(=O)c2c(C)noc2C)cc1 | 87.3%
O=C(c1ccco1)N1CCN(C(=O)c2sccc2-c2ccccc2)CC1 | 86.2%
CCSC1=C(C#N)C(c2ccccc2OC)CC(=O)N1 (stereo not drawn) | 86.3%
CCOC(=O)Cn1nc(-c2ccc(Cl)cc2)cc1N | 91.8%
CC(C(=O)N1CC2(C)CC1CC(C)(C)C2)N1C(=O)c2ccccc2C1=O (stereo not drawn) | 101%
COc1cccc(N(C(C)=O)c2nc(C)cc(C)c2C#N)c1 | 96.1%
COc1cccc(NC(=O)c2ccco2)c1 | 94.5%
Cc1ccc(Cn2c(CN3CCOCC3)nc3c2c(=O)n(C)c(=O)n3C)cc1 | 90.5%
CCOc1ccc(NC(=O)CSc2nccn2C)cc1 | 82.7%
Cc1nc2ccc(Br)cn2c1NC(C)(C)C | 101%
COc1ccccc1C(=O)NCCc1nc2ccccc2n1C | 119%
Cn1ccnc1SCC(=O)Nc1ccc2ccccc2c1 | 91.5%
c1nc(NCC2(N3CCOCC3)CCCCC2)c2ccsc2n1 | 97.7%
Cc1noc(C(=O)Nc2ccc3c(c2)OCO3)c1Cl | 51.4%
Cc1ccc(S(=O)(=O)N2CCOCC2)cc1C(=O)Nc1nc(-c2cccnc2)cs1 | 88.8%
Cc1cccc(C)c1OCc1nnc(SCC(=O)Nc2ccccc2F)o1 | 108%
CCN(CC)CCCN1C(=O)C(O)=C(C(=O)c2ccco2)C1c1ccc(C)o1 (stereo not drawn) | 102%

SMILES | viability
Cc1ccc(S(=O)(=O)C(C#N)c2nc3ccccc3nc2N2CCCCC2)cc1 (stereo not drawn) | 71.6%
C(/CCc1ccccc1)=N\n1cnnc1 | 117%
CCOCCCNC(=O)C(c1ccccc1)N(Cc1ccc2c(c1)OCO2)C(=O)CNC(C)=O (stereo not drawn) | 97.7%
COc1ccccc1N1CCN(c2cc(=O)n(Cc3ccc(F)cc3)c(=O)[nH]2)CC1 | 44.1%
CNC(=O)C1C2C=CC3(O2)C1C(=O)N(C1CC1)C3C(=O)NCc1ccc(OC)cc1 (stereo not drawn) | 91.9%
CCCSc1nc2c(cnn2-c2ccc(C)cc2)c(=O)[nH]1 | 7.04% (active)
Nn1c(Cc2ccccc2F)nnc1SCC(=O)N1CC(=O)Nc2ccccc21 | 109%
CCc1ccc(N2CC(C(=O)OCC(=O)NC3CCS(=O)(=O)C3)CC2=O)cc1 (stereo not drawn) | 98.6%
Cc1ccccc1Cn1ccc(NC(=O)c2onc(C)c2Cl)n1 | 93.6%
O=C(CSc1ccc2nnc(-c3ccccc3)n2n1)N1CCN(c2ccccc2)CC1 | 77.9%
CC(C)C(NC(=O)c1ccc(S(=O)(=O)N2CCOCC2)cc1)c1nc2ccccc2[nH]1 (stereo not drawn) | 72.5%
Cc1ccc(SCC(=O)NCCN2C(=O)CSC2=O)c(C)c1 | 92.3%
N#Cc1c2n(c(=O)[nH]c1=O)CCCCC2 | 96.2%
CCN(C1CCCCC1)S(=O)(=O)c1ccc(S(=O)(=O)N2CCN(CCC#N)CC2)cc1 | 75.8%
COc1cccc2c(=O)c3c(cnn3C)n(C)c12 | 84.9%
Cc1nnc(N2C(=O)C(O)=C(C(=O)c3ccco3)C2c2ccc(F)cc2)s1 (stereo not drawn) | 120%
CC1(C)CC(=O)C(C=NCC2CCNCC2)=C(O)C1 | 106%
CCOC(=O)C(C)Sc1nnc(Cc2cc(=O)[nH]c(=O)[nH]2)n1-c1ccc(Cl)cc1 (stereo not drawn) | 102%
O=C(CS(=O)(=O)Cc1ccccc1)Nc1nc2ccccc2s1 | 89.2%

Assay: H69AR cell proliferation blockers – human, duplicate replicates, primary screen (AID 580);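 note: 100% = mean luminescence of untreated wells and 0% = no signal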
Details: H69AR lung tumor cells viability, ATP luminescence, 72 h; at 10 µM; active compounds read low

SMILES | viability
CCOc1ccc(N(CC(=O)Nc2ccc(C)c(C)c2)S(=O)(=O)c2c(C)noc2C)cc1 | 53.8%
CCCn1c(OC)nc2c1c(=O)n(C)c(=O)n2C | 94.4%
COc1cc2[nH]c(=O)n(CCCCCC(=O)N3CCN(c4ccccn4)CC3)c(=O)c2cc1OC | 89.3%
CCOc1ccc(N(CC(=O)NC2CCCCC2)S(=O)(=O)c2c(C)noc2C)cc1 | 74.3%
O=C(c1ccco1)N1CCN(C(=O)c2sccc2-c2ccccc2)CC1 | 83%
CCSC1=C(C#N)C(c2ccccc2OC)CC(=O)N1 (stereo not drawn) | 99.8%
CCOC(=O)Cn1nc(-c2ccc(Cl)cc2)cc1N | 101%
CC(C(=O)N1CC2(C)CC1CC(C)(C)C2)N1C(=O)c2ccccc2C1=O (stereo not drawn) | 98.1%
COc1cccc(N(C(C)=O)c2nc(C)cc(C)c2C#N)c1 | 104%
COc1cccc(NC(=O)c2ccco2)c1 | 94.9%
Cc1ccc(Cn2c(CN3CCOCC3)nc3c2c(=O)n(C)c(=O)n3C)cc1 | 102%
CCOc1ccc(NC(=O)CSc2nccn2C)cc1 | 99.7%
Cc1nc2ccc(Br)cn2c1NC(C)(C)C | 86.8%
COc1ccccc1C(=O)NCCc1nc2ccccc2n1C | 101%
Cn1ccnc1SCC(=O)Nc1ccc2ccccc2c1 | 105%
c1nc(NCC2(N3CCOCC3)CCCCC2)c2ccsc2n1 | 98.6%
Cc1noc(C(=O)Nc2ccc3c(c2)OCO3)c1Cl | 96.9%
Cc1ccc(S(=O)(=O)N2CCOCC2)cc1C(=O)Nc1nc(-c2cccnc2)cs1 | 103%
Cc1cccc(C)c1OCc1nnc(SCC(=O)Nc2ccccc2F)o1 | 83%
CCN(CC)CCCN1C(=O)C(O)=C(C(=O)c2ccco2)C1c1ccc(C)o1 (stereo not drawn) | 85.4%

SMILES | viability
Cc1ccc(S(=O)(=O)C(C#N)c2nc3ccccc3nc2N2CCCCC2)cc1 (stereo not drawn) | 92%
C(/CCc1ccccc1)=N\n1cnnc1 | 99%
CCOCCCNC(=O)C(c1ccccc1)N(Cc1ccc2c(c1)OCO2)C(=O)CNC(C)=O (stereo not drawn) | 105%
COc1ccccc1N1CCN(c2cc(=O)n(Cc3ccc(F)cc3)c(=O)[nH]2)CC1 | 12.1% (active)
CNC(=O)C1C2C=CC3(O2)C1C(=O)N(C1CC1)C3C(=O)NCc1ccc(OC)cc1 (stereo not drawn) | 91.5%
CCCSc1nc2c(cnn2-c2ccc(C)cc2)c(=O)[nH]1 | 19.1% (active)
Nn1c(Cc2ccccc2F)nnc1SCC(=O)N1CC(=O)Nc2ccccc21 | 84.1%
CCc1ccc(N2CC(C(=O)OCC(=O)NC3CCS(=O)(=O)C3)CC2=O)cc1 (stereo not drawn) | 103%
Cc1ccccc1Cn1ccc(NC(=O)c2onc(C)c2Cl)n1 | 100%
O=C(CSc1ccc2nnc(-c3ccccc3)n2n1)N1CCN(c2ccccc2)CC1 | 83.8%
CC(C)C(NC(=O)c1ccc(S(=O)(=O)N2CCOCC2)cc1)c1nc2ccccc2[nH]1 (stereo not drawn) | 82.2%
Cc1ccc(SCC(=O)NCCN2C(=O)CSC2=O)c(C)c1 | 87.7%
N#Cc1c2n(c(=O)[nH]c1=O)CCCCC2 | 103%
CCN(C1CCCCC1)S(=O)(=O)c1ccc(S(=O)(=O)N2CCN(CCC#N)CC2)cc1 | 87.8%
COc1cccc2c(=O)c3c(cnn3C)n(C)c12 | 81.9%
Cc1nnc(N2C(=O)C(O)=C(C(=O)c3ccco3)C2c2ccc(F)cc2)s1 (stereo not drawn) | 99.6%
CC1(C)CC(=O)C(C=NCC2CCNCC2)=C(O)C1 | 93.8%
CCOC(=O)C(C)Sc1nnc(Cc2cc(=O)[nH]c(=O)[nH]2)n1-c1ccc(Cl)cc1 (stereo not drawn) | 103%
O=C(CS(=O)(=O)Cc1ccccc1)Nc1nc2ccccc2s1 | 92.1%
